Data published in ChEMBL document CHEMBL1759947, “Synthesis and evaluation of arylquinones as BACE1 inhibitors, β-amyloid peptide aggregation inhibitors, and destabilizers of preformed β-amyloid fibrils” (Bioorg Med Chem Lett, 2011).

Tests used:
[1] = Induction of amyloid beta (25 to 35) disaggregation after 4 days by Thioflavin-T fluorescence assay
How it was run: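 Aβ(25–35) first held at 37 °C for 4 days to form fibrils, then exposed to quinone for another 4 days at 37 °C; remaining fibrils measured by thioflavin-T fluorescence (ex 448/em 483 nm) with ThT blank subtracted; IC50 derived.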

[2] = Inhibition of amyloid beta (25 to 35) aggregation for 4 days by Thioflavin-T fluorescence assay
How it was run: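 Aβ(25–35) dissolved at 1 mM in PBS (stock), diluted, mixed with quinone and held at 37 °C for 4 days; aggregation read by thioflavin-T fluorescence (ex 448/em 483 nm) after subtracting a ThT blank; IC50 derived.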

SH-SY5Y = test: Cytotoxicity against human SH-SY5Y cells up to 20 uM for 24 hrs by MTT assay; type: cell-based
How it was run: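 SH-SY5Y neuroblastoma cells; viability by mitochondrial reduction of MTT to formazan, reported as percent cell death at a single concentration.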

Beta-secretase 1 = Beta-secretase 1 (Homo sapiens, UniProt P56817); test: Inhibition of human recombinant BACE1 preincubated after 1 hr by fluorescence assay
Sequence of Beta-secretase 1 (P56817 whole entry): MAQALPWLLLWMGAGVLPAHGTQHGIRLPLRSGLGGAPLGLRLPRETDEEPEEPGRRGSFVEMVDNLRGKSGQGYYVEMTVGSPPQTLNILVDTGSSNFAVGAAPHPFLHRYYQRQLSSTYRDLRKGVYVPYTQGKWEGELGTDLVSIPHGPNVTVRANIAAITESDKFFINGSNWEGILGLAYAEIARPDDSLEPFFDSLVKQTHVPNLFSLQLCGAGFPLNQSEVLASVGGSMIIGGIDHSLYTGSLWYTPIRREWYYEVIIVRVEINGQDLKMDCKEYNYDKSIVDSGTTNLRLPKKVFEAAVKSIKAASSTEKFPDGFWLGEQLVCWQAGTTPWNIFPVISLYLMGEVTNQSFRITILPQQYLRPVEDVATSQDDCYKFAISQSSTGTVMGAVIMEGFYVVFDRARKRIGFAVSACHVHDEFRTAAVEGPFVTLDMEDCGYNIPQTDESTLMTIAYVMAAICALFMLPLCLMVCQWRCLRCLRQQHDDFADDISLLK

Structure (SMILES) | IC50 [1] | IC50 [2] | IC50 (Beta-secretase 1) | IC50 ([2]; read-out: IC50) | IC50 ([1]; read-out: IC50) | Activity (SH-SY5Y)
O=C1C=C(c2ccccc2)C(=O)c2ccccc21 | Not Active | Not Active | 9.33 µM | – | – | Non-toxic
O=C1C=C(c2ccc(O)cc2)C(=O)c2ccccc21 | Not Active | Not Active | 8.22 µM | – | – | Non-toxic
O=C1C(c2ccccc2)=CC(=O)c2c(O)cccc21 | Not Active | Not Active | 12.6 µM | – | – | Non-toxic
O=C1C(c2ccc(O)cc2)=CC(=O)c2c(O)cccc21 | Not Active | Not Active | 16.1 µM | – | – | Non-toxic
COc1cccc2c1C(=O)C(c1ccc(O)cc1)=CC2=O | – | – | 10.3 µM | 16.6 µM | 5.05 µM | Non-toxic
O=C1C=C(c2ccccc2)C(=O)C=C1c1ccccc1 | – | – | – | – | – | Toxic
O=C1C=C(c2ccc(F)cc2)C(=O)C=C1c1ccccc1 | – | – | – | – | – | 78.08%
COc1ccc(C2=CC(=O)C(c3ccccc3)=CC2=O)cc1 | – | – | – | – | – | 56.29%
COc1ccc(C2=CC(=O)C(c3ccc(F)cc3)=CC2=O)cc1 | – | – | – | – | – | 66.22%
O=C1C=C(c2ccccc2)C(=O)C(c2ccccc2)=C1 | – | – | 11.4 µM | 9.28 µM | 9 µM | Non-toxic
O=C1C=C(c2ccccc2)C(=O)C(c2ccc(C(F)(F)F)cc2)=C1 | – | – | – | – | – | 100%
COc1ccc(C2=CC(=O)C=C(c3ccc(F)cc3)C2=O)cc1 | – | – | – | – | – | 62.5%

More lines, main results first:

IC50 [1] | IC50 [2] | IC50 (Beta-secretase 1) | IC50 ([2]; read-out: IC50) | IC50 ([1]; read-out: IC50) | Structure (SMILES) | Activity (SH-SY5Y)
Not Active | – | 11.2 µM | 22.6 µM | – | COc1ccc(C2=CC(=O)c3c(OC)cccc3C2=O)cc1 | Non-toxic
Not Active | Not Active | 8.98 µM | – | – | O=C1C=C(c2ccccc2)C(=O)c2c(O)cccc21 | Non-toxic
– | – | 6.52 µM | 14.2 µM | 12.3 µM | O=C1C=C(c2ccc(C(F)(F)F)cc2)C(=O)C=C1c1ccccc1 | Non-toxic
– | – | 23.3 µM | 6.37 µM | 7.15 µM | COc1ccc(C2=CC(=O)C(c3ccc(OC)cc3)=CC2=O)cc1 | Non-toxic
– | – | 13.4 µM | 9.56 µM | 7.87 µM | COc1ccc(C2=CC(=O)C=C(c3ccccc3)C2=O)cc1 | Non-toxic
– | – | 16 µM | > 50 µM | 14.3 µM | Oc1cc(-c2ccccc2)c(O)cc1-c1ccccc1 | Non-toxic
– | – | 9.1 µM | 17.8 µM | 8.24 µM | COc1ccc(-c2cc(O)cc(-c3ccccc3)c2O)cc1 | Non-toxic
– | Not Active | 23.9 µM | – | > 50 µM | COc1ccc(-c2cc(OC(C)=O)c(-c3ccc(OC)cc3)cc2OC(C)=O)cc1 | Non-toxic
– | – | – | > 50 µM | > 50 µM | CC(=O)Oc1cc(-c2ccc(C(F)(F)F)cc2)c(OC(C)=O)cc1-c1ccccc1 | Non-toxic
Not Active | Not Active | 20 µM | – | – | CC(=O)Oc1cc(-c2ccccc2)c(OC(C)=O)c(-c2ccccc2)c1 | Non-toxic
Not Active | Not Active | 11.1 µM | – | – | COc1ccc(-c2cc(OC(C)=O)cc(-c3ccccc3)c2OC(C)=O)cc1 | Non-toxic
Not Active | Not Active | 11.3 µM | – | – | COc1ccc(-c2cc(O)cc(-c3ccccc3)c2OC(C)=O)cc1 | Non-toxic
